Results published in the M2OR odorant receptor database.
Positions count from the first letter of the chain named.

Experiments:
Conditions in all cases: stereoisomer not certain
OR4S2 (Homo sapiens) = target: T1, OR4S2 (Homo sapiens) (UniProt Q8NH73)
T1 sequence (whole entry): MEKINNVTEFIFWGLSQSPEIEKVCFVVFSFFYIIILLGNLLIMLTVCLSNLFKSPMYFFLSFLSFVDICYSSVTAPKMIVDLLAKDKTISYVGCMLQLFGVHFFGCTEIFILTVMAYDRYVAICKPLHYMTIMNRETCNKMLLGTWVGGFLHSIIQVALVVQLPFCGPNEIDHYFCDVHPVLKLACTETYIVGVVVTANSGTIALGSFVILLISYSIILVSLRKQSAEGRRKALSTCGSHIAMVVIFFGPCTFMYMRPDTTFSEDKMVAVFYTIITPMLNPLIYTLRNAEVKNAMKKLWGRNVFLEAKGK
In short: (§1)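 Assay methods differ from source to source, frequently being transient luciferase assays in mammalian cell lines. For each receptor–molecule pair, the label responsive (active) applies when the original authors judged the measured signal statistically different from baseline, and non-responsive (inactive) applies otherwise.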

OR4X1 (Homo sapiens) = target: T2, OR4X1 (Homo sapiens) (UniProt Q8NH49)
T2 sequence (whole entry): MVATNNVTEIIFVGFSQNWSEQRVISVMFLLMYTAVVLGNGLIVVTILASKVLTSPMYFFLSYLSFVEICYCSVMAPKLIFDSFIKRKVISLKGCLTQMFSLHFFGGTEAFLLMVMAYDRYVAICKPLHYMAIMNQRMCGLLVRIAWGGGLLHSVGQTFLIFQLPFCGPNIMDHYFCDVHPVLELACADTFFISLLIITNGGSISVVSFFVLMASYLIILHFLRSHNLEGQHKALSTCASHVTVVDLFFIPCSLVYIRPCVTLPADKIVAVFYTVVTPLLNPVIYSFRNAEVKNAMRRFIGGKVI
In short: as §1

OR4X2 (Homo sapiens) = target: T3, OR4X2 (Homo sapiens) (UniProt Q8NGF9)
T3 sequence (whole entry): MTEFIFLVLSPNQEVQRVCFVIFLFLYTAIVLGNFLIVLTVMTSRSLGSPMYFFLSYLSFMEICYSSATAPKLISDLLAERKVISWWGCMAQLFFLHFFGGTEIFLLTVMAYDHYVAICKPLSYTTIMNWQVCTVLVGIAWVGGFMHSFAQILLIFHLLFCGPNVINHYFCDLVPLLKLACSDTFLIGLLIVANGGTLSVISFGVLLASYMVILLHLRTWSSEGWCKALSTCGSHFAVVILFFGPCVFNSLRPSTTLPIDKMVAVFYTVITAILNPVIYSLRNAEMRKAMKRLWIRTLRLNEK
In short: as §1

OR51A2 (Homo sapiens) = target: T4, OR51A2 (Homo sapiens) (UniProt Q8NGJ7)
T4 sequence (whole entry): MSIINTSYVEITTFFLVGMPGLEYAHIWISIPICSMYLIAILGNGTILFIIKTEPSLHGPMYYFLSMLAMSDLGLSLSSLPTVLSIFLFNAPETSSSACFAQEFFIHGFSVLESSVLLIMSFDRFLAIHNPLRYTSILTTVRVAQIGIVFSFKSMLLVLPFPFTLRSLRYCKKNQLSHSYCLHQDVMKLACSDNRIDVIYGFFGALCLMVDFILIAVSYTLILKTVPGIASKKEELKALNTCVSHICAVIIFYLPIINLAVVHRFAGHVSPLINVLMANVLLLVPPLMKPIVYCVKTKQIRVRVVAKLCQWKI
In short: as §1

OR51A4 (Homo sapiens) = target: T5, OR51A4 (Homo sapiens) (UniProt Q8NGJ6)
T5 sequence (whole entry): T4 sequence (whole entry) with G59E, T94I, S97N, S167N, P227L, E235Q, G267R, M288T, K289N, W311R
In short: as §1

OR51A7 (Homo sapiens) = target: T6, OR51A7 (Homo sapiens) (UniProt Q8NH64)
T6 sequence (whole entry): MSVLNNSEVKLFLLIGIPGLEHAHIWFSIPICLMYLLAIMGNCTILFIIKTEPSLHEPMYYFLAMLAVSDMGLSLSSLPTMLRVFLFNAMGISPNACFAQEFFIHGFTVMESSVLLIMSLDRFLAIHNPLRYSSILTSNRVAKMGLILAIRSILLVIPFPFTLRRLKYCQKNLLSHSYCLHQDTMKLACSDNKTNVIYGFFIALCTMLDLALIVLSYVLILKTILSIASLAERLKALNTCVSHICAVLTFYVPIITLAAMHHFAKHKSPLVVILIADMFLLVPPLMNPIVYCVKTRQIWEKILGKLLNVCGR
In short: as §1

OR51B2 (Homo sapiens) = target: T7, OR51B2 (Homo sapiens) (UniProt Q9Y5P1)
T7 sequence (whole entry): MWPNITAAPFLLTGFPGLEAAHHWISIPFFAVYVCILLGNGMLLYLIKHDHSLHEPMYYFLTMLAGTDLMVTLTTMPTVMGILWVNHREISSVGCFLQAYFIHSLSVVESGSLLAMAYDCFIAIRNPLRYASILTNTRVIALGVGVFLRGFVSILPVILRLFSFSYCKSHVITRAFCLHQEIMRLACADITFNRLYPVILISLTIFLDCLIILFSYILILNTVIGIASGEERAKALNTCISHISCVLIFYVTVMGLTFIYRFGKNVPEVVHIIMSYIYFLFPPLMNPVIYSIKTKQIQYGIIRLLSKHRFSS
In short: as §1

OR51B4 (Homo sapiens) = target: T8, OR51B4 (Homo sapiens) (UniProt Q9Y5P0)
T8 sequence (whole entry): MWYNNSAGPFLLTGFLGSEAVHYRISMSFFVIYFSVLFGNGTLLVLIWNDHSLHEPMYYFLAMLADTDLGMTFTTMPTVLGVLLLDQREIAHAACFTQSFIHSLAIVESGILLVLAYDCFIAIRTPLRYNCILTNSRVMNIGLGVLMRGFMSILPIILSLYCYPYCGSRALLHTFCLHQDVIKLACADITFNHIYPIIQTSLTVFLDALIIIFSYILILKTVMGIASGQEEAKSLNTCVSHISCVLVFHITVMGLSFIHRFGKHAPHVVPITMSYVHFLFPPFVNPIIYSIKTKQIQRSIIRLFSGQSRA
In short: as §1

OR51B5 (Homo sapiens) = target: T9, OR51B5 (Homo sapiens) (UniProt Q9H339)
T9 sequence (whole entry): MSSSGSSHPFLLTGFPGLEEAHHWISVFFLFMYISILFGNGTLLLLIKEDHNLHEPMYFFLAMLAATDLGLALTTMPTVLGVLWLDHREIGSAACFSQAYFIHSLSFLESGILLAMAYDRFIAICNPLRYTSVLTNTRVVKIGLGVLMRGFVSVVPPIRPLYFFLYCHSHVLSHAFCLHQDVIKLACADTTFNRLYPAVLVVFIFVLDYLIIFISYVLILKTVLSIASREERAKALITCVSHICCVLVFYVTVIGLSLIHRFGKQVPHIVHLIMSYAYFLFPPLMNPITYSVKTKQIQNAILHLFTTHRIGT
In short: as §1

OR51B6 (Homo sapiens) = target: T10, OR51B6 (Homo sapiens) (UniProt Q9H340)
T10 sequence (whole entry): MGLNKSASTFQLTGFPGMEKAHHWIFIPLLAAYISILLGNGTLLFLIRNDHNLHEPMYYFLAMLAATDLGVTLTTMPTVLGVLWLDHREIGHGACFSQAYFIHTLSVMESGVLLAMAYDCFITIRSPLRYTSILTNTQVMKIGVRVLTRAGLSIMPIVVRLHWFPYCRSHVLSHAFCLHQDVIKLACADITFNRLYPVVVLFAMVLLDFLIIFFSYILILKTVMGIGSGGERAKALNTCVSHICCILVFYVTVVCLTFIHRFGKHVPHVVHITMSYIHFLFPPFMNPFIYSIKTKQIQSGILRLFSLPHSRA
In short: as §1

OR51D1 (Homo sapiens) = target: T11, OR51D1 (Homo sapiens) (UniProt Q8NGF3)
T11 sequence (whole entry): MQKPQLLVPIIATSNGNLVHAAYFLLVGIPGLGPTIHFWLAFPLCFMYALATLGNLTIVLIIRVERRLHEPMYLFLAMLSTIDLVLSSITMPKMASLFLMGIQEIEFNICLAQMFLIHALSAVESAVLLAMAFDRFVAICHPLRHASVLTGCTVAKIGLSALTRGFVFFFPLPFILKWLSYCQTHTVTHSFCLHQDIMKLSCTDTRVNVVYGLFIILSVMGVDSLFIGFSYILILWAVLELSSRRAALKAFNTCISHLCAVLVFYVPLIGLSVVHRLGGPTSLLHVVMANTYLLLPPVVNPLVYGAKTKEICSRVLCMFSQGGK
In short: as §1

OR51E1 (Homo sapiens) [1] = target: T12, OR51E1 (Homo sapiens) (UniProt Q8TCB6)
T12 sequence (whole entry): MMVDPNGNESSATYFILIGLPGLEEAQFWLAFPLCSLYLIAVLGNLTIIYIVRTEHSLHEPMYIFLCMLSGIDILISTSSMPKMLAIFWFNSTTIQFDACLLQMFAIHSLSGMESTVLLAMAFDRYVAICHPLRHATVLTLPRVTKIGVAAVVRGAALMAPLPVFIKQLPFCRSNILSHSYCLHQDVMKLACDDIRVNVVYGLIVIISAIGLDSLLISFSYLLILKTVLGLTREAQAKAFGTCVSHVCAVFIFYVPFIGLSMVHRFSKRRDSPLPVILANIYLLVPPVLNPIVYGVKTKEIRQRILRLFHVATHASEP
In short: as §1

OR51E2 (Homo sapiens) = target: T13, OR51E2 (Homo sapiens) (UniProt Q9H255)
T13 sequence (whole entry): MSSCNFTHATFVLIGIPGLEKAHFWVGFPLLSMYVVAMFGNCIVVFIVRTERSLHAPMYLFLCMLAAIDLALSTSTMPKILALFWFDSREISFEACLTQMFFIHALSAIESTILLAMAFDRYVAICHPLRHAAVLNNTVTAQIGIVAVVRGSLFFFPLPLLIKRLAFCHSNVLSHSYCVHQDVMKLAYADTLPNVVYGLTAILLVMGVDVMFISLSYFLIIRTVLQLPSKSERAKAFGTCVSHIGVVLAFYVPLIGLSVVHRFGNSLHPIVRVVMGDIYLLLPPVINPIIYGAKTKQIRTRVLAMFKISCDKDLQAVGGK
In short: as §1

OR51F2 (Homo sapiens) = target: T14, OR51F2 (Homo sapiens) (UniProt Q8NH61)
T14 sequence (whole entry): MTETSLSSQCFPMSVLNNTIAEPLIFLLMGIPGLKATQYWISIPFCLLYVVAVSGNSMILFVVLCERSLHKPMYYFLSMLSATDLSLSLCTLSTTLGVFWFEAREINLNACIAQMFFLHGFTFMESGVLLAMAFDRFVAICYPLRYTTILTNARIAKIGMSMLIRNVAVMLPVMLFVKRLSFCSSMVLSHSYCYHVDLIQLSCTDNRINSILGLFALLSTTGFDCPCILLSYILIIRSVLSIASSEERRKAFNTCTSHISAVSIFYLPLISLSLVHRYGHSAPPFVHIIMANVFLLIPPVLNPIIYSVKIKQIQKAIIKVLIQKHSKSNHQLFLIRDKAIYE
In short: as §1

OR51G1 (Homo sapiens) = target: T15, OR51G1 (Homo sapiens) (UniProt Q8NGK1)
T15 sequence (whole entry): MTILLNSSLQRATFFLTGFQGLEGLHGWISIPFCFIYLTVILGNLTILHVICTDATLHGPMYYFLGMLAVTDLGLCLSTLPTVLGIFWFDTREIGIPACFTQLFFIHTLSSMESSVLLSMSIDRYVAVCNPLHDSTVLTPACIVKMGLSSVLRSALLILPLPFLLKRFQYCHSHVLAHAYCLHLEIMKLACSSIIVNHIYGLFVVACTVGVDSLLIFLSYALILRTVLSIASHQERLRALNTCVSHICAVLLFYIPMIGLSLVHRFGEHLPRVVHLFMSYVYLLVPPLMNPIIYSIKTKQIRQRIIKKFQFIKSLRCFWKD
In short: as §1

OR51G2 (Homo sapiens) = target: T16, OR51G2 (Homo sapiens) (UniProt Q8NGK0)
T16 sequence (whole entry): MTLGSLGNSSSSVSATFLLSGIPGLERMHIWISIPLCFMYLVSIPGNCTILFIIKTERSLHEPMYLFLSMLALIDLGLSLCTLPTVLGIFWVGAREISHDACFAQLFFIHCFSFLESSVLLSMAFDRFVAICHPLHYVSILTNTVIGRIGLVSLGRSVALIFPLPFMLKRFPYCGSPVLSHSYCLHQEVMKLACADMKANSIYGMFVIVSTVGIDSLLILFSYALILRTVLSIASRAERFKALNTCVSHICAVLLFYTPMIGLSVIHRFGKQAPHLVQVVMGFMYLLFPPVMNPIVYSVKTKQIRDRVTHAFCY
In short: as §1

OR51I1 (Homo sapiens) = target: T17, OR51I1 (Homo sapiens) (UniProt Q9H343)
T17 sequence (whole entry): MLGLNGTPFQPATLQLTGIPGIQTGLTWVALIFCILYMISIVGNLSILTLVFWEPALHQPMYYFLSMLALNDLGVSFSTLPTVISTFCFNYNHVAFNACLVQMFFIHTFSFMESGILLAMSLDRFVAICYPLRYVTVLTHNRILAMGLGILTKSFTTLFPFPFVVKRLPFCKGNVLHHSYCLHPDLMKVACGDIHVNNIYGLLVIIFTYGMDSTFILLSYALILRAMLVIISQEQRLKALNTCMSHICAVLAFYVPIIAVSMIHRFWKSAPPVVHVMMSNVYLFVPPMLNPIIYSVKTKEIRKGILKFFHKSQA
In short: as §1

OR51E1 (Homo sapiens) [2] = target: T18, OR51E1 (Homo sapiens) (UniProt Q8TCB6); remark: listed apart in the source
T18 sequence (whole entry): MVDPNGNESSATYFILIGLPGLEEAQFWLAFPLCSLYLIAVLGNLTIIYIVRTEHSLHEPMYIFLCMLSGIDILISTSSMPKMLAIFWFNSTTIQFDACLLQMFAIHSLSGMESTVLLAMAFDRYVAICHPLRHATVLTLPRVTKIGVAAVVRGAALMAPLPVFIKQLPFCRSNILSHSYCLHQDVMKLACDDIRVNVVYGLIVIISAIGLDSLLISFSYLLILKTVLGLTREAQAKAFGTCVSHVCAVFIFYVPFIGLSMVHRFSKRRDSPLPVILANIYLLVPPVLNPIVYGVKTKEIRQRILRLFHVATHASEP
In short: as §1

Measured: odorant receptor agonist call

CC1=NC(C)C(C)S1 (stereo unspecified)
not listed: OR51E1 (Homo sapiens) [2]
inactive: all other assays above

CC(C)=CCCC(C)=CCO
inactive: OR4X2 (Homo sapiens) | OR51B5 (Homo sapiens) | OR51E1 (Homo sapiens) [2] | OR51E2 (Homo sapiens)
